Reference: ChEMBL document CHEMBL2086251, “Arylazolyl(azinyl)thioacetanilides. Part 10: design, synthesis and biological evaluation of novel substituted imidazopyridinylthioacetanilides as potent HIV-1 inhibitors” (Bioorg Med Chem, 2012)
pEC50, pIC50: −log10 of the molar value.

Key:
[1] = system: Human immunodeficiency virus 1; assay: Antiviral activity against HIV-1 RES056 harboring RT K103N/Y181C mutant gene infected human MT4 cells assessed as inhibition in viral syncytium formation by MTT assay; format: functional, organism-based; settings: Human immunodeficiency virus 1, RES056, MT4
In short: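 MT-4 cells infected with double-mutant RT (K103N/Y181C) HIV-1 RES056; compounds added as serial fivefold dilutions in triplicate wells with mock-infected parallels. Cells at 6 × 10⁵ cells/mL. Viability read by MTT after five days at 540 and 690 nm, median OD of three wells. EC50 is the concentration inhibiting virus-induced syncytium formation by 50%.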

[2] = system: Human immunodeficiency virus 1; assay: Antiviral activity against HIV-1 3B infected human MT4 cells assessed as inhibition in viral syncytium formation by MTT assay; format: functional, organism-based; settings: Human immunodeficiency virus 1, 3B
In short: (§1)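 MT-4 cells (6 × 10⁵ cells/mL) infected with HIV-1 IIIB or HIV-2 ROD stock at 100–300 CCID50, with serial fivefold compound dilutions in triplicate wells. After 5 days, viability was read by MTT reduction at 540 and 690 nm, using the median OD of three wells. EC50 is the concentration giving 50% inhibition of virus-induced syncytium formation.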

[3] = system: Human immunodeficiency virus 2; assay: Antiviral activity against HIV-2 ROD infected human MT4 cells assessed as inhibition in viral syncytium formation by MTT assay; format: functional, organism-based; settings: Human immunodeficiency virus 2, ISOLATE ROD; in short: as §1
[4] = Cytotoxicity against mock-infected human MT4 cells by MTT assay; format: cell-based
In short: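 Mock-infected MT-4 cells (6 × 10⁵ cells/mL) were run in parallel with the infected wells, with serial fivefold compound dilutions in triplicate. After 5 days, viability was read by MTT at 540 and 690 nm, using the median OD of three wells. CC50 is the concentration that reduces OD540 of mock-infected controls by 50%.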

[5] = Selectivity index, ratio of CC50 for human MT4 cells to EC50 for HIV-1 3B; format: toxicity, cell-based; settings: read-out: Ratio CC50/EC50
In short: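 SI is the ratio CC50/EC50, both taken from parallel 5-day MTT assays in MT-4 cells. CC50 comes from mock-infected cells and EC50 from HIV-1 IIIB-infected cells.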

[6] = biological target: Human immunodeficiency virus type 1 reverse transcriptase (Human immunodeficiency virus 1, UniProt Q72547); assay: Inhibition of recombinant HIV-1 RT assessed as inhibition of biotin-dUTP incorporation by colorimetric analysis
In short: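 Highly purified recombinant HIV-1 RT was used with a […] homopolymer template primer. Nucleotides were linked to a microtiter plate, and incorporated biotin-dUTP was detected colorimetrically. IC50 is the concentration inhibiting biotin-dUTP incorporation by 50%.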

## Cc1cc(C)c(-n2c(SCC(=O)Nc3cccnc3Cl)nc3cnccc32)c(C)c1
[1]
  pEC50: < 4.66
[2]
  pEC50: 5.77
[3]
  pEC50: < 4.66
[4]
  CC50: 22 µM
[5]
  selectivity ratio: 12

## Cc1cc(C)c(-n2c(SCC(=O)Nc3ccc([N+](=O)[O-])cc3Cl)nc3cccnc32)c(C)c1
[2]
  pEC50: < 4.60
[3]
  pEC50: < 4.60
[4]
  CC50: 25 µM
[5]
  selectivity ratio: < 1

## Cc1cc(C)c(-n2c(SCC(=O)Nc3ccccc3C)nc3cnccc32)c(C)c1
[2]
  pEC50: < 4.66
[3]
  pEC50: < 4.66
[4]
  CC50: 22 µM
[5]
  selectivity ratio: < 1

## Cc1cc(C)c(-n2c(SCC(=O)Nc3ncc(C)cc3Br)nc3cnccc32)c(C)c1
[2]
  pEC50: < 4.21
[3]
  pEC50: < 4.21
[4]
  CC50: 61 µM
[5]
  selectivity ratio: < 1

## Cc1cc(C)c(-n2c(SCC(=O)Nc3ccccc3F)nc3cccnc32)c(C)c1
[2]
  pEC50: < 5.43
[3]
  pEC50: < 5.43
[4]
  CC50: 3.7 µM
[5]
  selectivity ratio: < 1

## Cc1cc(C)c(-n2c(SCC(=O)Nc3ccc(S(N)(=O)=O)cc3Br)nc3cccnc32)c(C)c1
[1]
  pEC50: < 4.66
[2]
  pEC50: 6.12
[3]
  pEC50: < 4.66
[4]
  CC50: 22 µM
[5]
  selectivity ratio: 30

## CC(C)Nc1cccnc1N1CCN(C(=O)c2cc3cc(NS(C)(=O)=O)ccc3[nH]2)CC1 [DELAVIRDINE]
[1]
  pEC50: < 4.44
[4]
  CC50: > 36 µM
[5]
  selectivity ratio: > 1030

## Cc1cc(C)c(-n2c(SCC(=O)Nc3ccc(S(N)(=O)=O)cc3Br)nc3cnccc32)c(C)c1
[1]
  pEC50: < 5.01
[2]
  pEC50: 6.68
[3]
  pEC50: < 5.01
[4]
  CC50: 9.7 µM
[6]
  pIC50: 5.36
[5]
  selectivity ratio: 46

## Cc1cc(C)c(-n2c(SCC(=O)Nc3ccccc3C)nc3cccnc32)c(C)c1
[2]
  pEC50: < 4.82
[3]
  pEC50: < 4.82
[4]
  CC50: 15 µM
[5]
  selectivity ratio: < 1

## Cc1cc(C)c(-n2c(SCC(=O)Nc3ccc(C)cc3Br)nc3cccnc32)c(C)c1
[2]
  pEC50: < 6.00
[3]
  pEC50: < 6.00
[4]
  CC50: 0.99 µM
[5]
  selectivity ratio: < 1

## COC(=O)c1ccc(NC(=O)CSc2nc3cnccc3n2-c2c(C)cc(C)cc2C)c(Br)c1
[1]
  pEC50: < 4.57
[2]
  pEC50: ≤ 5.60
[3]
  pEC50: < 4.57
[4]
  CC50: 27 µM
[5]
  selectivity ratio: ≤ 11

## Cc1cc(C)c(-n2c(SCC(=O)Nc3ccc(C)cc3[N+](=O)[O-])nc3cccnc32)c(C)c1
[2]
  pEC50: < 3.84
[3]
  pEC50: < 3.84
[4]
  CC50: 144 µM
[5]
  selectivity ratio: < 1

## Cc1cc(C)c(-n2c(SCC(=O)Nc3ccc([N+](=O)[O-])cc3Cl)nc3cnccc32)c(C)c1
[1]
  pEC50: < 4.54
[2]
  pEC50: 5.85
[3]
  pEC50: < 4.54
[4]
  CC50: 29 µM
[5]
  selectivity ratio: 20

## CC(=O)c1ccc(NC(=O)CSc2nc3cccnc3n2-c2c(C)cc(C)cc2C)c(Br)c1
[1]
  pEC50: < 4.34
[2]
  pEC50: 5.44
[3]
  pEC50: < 4.34
[4]
  CC50: 46 µM
[5]
  selectivity ratio: 13

## Cc1cc(C)c(-n2c(SCC(=O)Nc3ccccc3F)nc3cnccc32)c(C)c1
[2]
  pEC50: < 4.74
[3]
  pEC50: < 4.74
[4]
  CC50: 18 µM
[5]
  selectivity ratio: < 1

## Cc1cc(C)c(-n2c(SCC(=O)Nc3ccc(Cl)cc3Cl)nc3cccnc32)c(C)c1
[2]
  pEC50: < 5.52
[3]
  pEC50: < 5.52
[4]
  CC50: 3.9 µM
[5]
  selectivity ratio: < 1

## CCOC(=O)c1ccc(NC(=O)CSc2nc3cnccc3n2-c2c(C)cc(C)cc2C)c(Br)c1
[1]
  pEC50: < 4.66
[2]
  pEC50: 5.33
[3]
  pEC50: < 4.66
[4]
  CC50: 22 µM
[5]
  selectivity ratio: 5

## Cc1cc(C)c(-n2c(SCC(=O)Nc3ccc(C)cc3[N+](=O)[O-])nc3cnccc32)c(C)c1
[1]
  pEC50: < 5.21
[2]
  pEC50: ≤ 5.92
[3]
  pEC50: < 5.21
[4]
  CC50: 6.2 µM
[5]
  selectivity ratio: ≤ 5

## Cc1cc(C)c(-n2c(SCC(=O)Nc3ccccc3Br)nc3cnccc32)c(C)c1
[1]
  pEC50: < 4.66
[2]
  pEC50: 5.28
[3]
  pEC50: < 4.66
[4]
  CC50: 22 µM
[5]
  selectivity ratio: 4

## Cc1cc(C)c(-n2c(SCC(=O)Nc3ccccc3Cl)nc3cccnc32)c(C)c1
[2]
  pEC50: < 5.41
[3]
  pEC50: < 5.41
[4]
  CC50: 3.9 µM
[5]
  selectivity ratio: < 1

## CC(=O)c1ccc(NC(=O)CSc2nc3cnccc3n2-c2c(C)cc(C)cc2C)c(Br)c1
[1]
  pEC50: < 4.21
[2]
  pEC50: 6.00
[3]
  pEC50: < 4.21
[4]
  CC50: 61 µM
[5]
  selectivity ratio: 61

## Cc1cc(C)c(-n2c(SCC(=O)Nc3ccccc3Cl)nc3cnccc32)c(C)c1
[2]
  pEC50: < 4.72
[3]
  pEC50: < 4.72
[4]
  CC50: 19 µM
[5]
  selectivity ratio: < 1

## Cc1cc(C)c(-n2c(SCC(=O)Nc3ccc(C)cc3Br)nc3cnccc32)c(C)c1
[2]
  pEC50: < 5.23
[3]
  pEC50: < 5.23
[4]
  CC50: 5.9 µM
[5]
  selectivity ratio: < 1

## Cc1cc(C)c(-n2c(SCC(=O)Nc3cccnc3Cl)nc3cccnc32)c(C)c1
[2]
  pEC50: < 5.22
[3]
  pEC50: < 5.22
[4]
  CC50: 6 µM
[5]
  selectivity ratio: < 1

## COC(=O)c1ccc(NC(=O)CSc2nc3cccnc3n2-c2c(C)cc(C)cc2C)c(Br)c1
[1]
  pEC50: < 4.10
[2]
  pEC50: 5.05
[3]
  pEC50: < 4.10
[4]
  CC50: 80 µM
[5]
  selectivity ratio: 9

## Cc1cc(C)c(-n2c(SCC(=O)Nc3ccccc3[N+](=O)[O-])nc3cccnc32)c(C)c1
[1]
  pEC50: < 4.41
[2]
  pEC50: ≤ 5.17
[3]
  pEC50: < 4.41
[4]
  CC50: 39 µM
[5]
  selectivity ratio: ≤ 6

## Cc1cn([C@H]2C[C@H](N=[N+]=[N-])[C@@H](CO)O2)c(=O)[nH]c1=O [ZIDOVUDINE]
[1]
  pEC50: 8.00
[2]
  pEC50: 5.22
[4]
  CC50: ≥ 50 µM
[5]
  selectivity ratio: ≥ 8300

## O=C(CSc1snnc1-c1ccc(Br)cc1Br)Nc1cccnc1Cl
[2]
  pEC50: 7.44
[5]
  selectivity ratio: > 6460

## Cc1cc(C)c(-n2c(SCC(=O)Nc3ccccc3[N+](=O)[O-])nc3cnccc32)c(C)c1
[1]
  pEC50: < 5.00
[2]
  pEC50: 5.24
[3]
  pEC50: < 5.00
[4]
  CC50: 9.9 µM
[5]
  selectivity ratio: 2

## Cc1cc(C)c(-n2c(SCC(=O)Nc3ccccc3)nc3cnccc32)c(C)c1
[2]
  pEC50: < 4.77
[3]
  pEC50: < 4.77
[4]
  CC50: 17 µM
[5]
  selectivity ratio: < 1

## O=C1Nc2ccc(Cl)cc2[C@@](C#CC2CC2)(C(F)(F)F)O1 [EFAVIRENZ]
[4]
  CC50: > 6.3 µM
[5]
  selectivity ratio: > 964

## CCOC(=O)c1ccc(NC(=O)CSc2nc3cccnc3n2-c2c(C)cc(C)cc2C)c(Br)c1
[1]
  pEC50: < 3.93
[2]
  pEC50: 5.00
[3]
  pEC50: < 3.93
[4]
  CC50: 117 µM
[5]
  selectivity ratio: 12

## Cc1cc(C)c(-n2c(SCC(=O)Nc3ccccc3Br)nc3cccnc32)c(C)c1
[2]
  pEC50: < 5.25
[3]
  pEC50: < 5.25
[4]
  CC50: 5.6 µM
[5]
  selectivity ratio: < 1

## Nc1ccn([C@H]2CC[C@@H](CO)O2)c(=O)n1 [ZALCITABINE]
[3]
  pEC50: 5.77
[4]
  CC50: > 95 µM
[5]
  selectivity ratio: > 68

## Cc1cc(C)c(-n2c(SCC(=O)Nc3ccccc3)nc3cccnc32)c(C)c1
[2]
  pEC50: < 4.59
[3]
  pEC50: < 4.59
[4]
  CC50: 26 µM
[5]
  selectivity ratio: < 1

## Cc1cc(C)c(-n2c(SCC(=O)Nc3ccc(Cl)cc3Cl)nc3cnccc32)c(C)c1
[1]
  pEC50: < 3.85
[2]
  pEC50: ≤ 5.96
[3]
  pEC50: < 3.85
[4]
  CC50: 140 µM
[5]
  selectivity ratio: ≤ 127

## Cc1cc(C)c(-n2c(SCC(=O)Nc3ncc(C)cc3Br)nc3cccnc32)c(C)c1
[2]
  pEC50: < 3.99
[3]
  pEC50: < 3.99
[4]
  CC50: 102 µM
[5]
  selectivity ratio: < 1

## Cc1ccnc2c1NC(=O)c1cccnc1N2C1CC1 [NEVIRAPINE]
[1]
  pEC50: < 4.82
[4]
  CC50: > 15 µM
[5]
  selectivity ratio: > 75
